# Bioassay records: PubChem BioAssay, several laboratories
# TRAIL sens C8 – caspase-8 TRAIL sensitization. NB7+C8 cells + TRAIL, ATPlite viability luminescence. inhibition (viability loss, TRAIL sensitization), % at 10 µM. actives 1% (n = 360,000). AID 624354;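 active = compounds causing at least 50% loss of cell viability in the single-dose screen, relative to plate controls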
# PPC-1+TRAIL kill – kills PPC-1 cancer cells in the presence of TRAIL | cell killing (% activity), % at 4 µM or 5 µM | PPC-1 cells + TRAIL, ATPLite viability luminescence | actives 0.41% (n = 220,000) | AID 1443;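 active = cell killing above 50% in the first pass at 4 µM, then a duplicate retest at 5 µM averaging 50% or more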
# Platelet DG rel – modulates dense granule release in human platelets; human platelet-rich plasma, SFLLRN dense granule ATP release, luminescence; inhibition, %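 (compounds screened at 7.5 µM in platelet-rich plasma)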; actives 0.22% (n = 300,000);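 active = mean replicate score, as percent of positive control, at or above 50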
# FLuc act counter – firefly luciferase counter-screen for stimulation assays. P08659. ATPlite luciferase biochemical, luminescence, 10 min; 0 = ATP-free wells, 1 = DMSO control. activation factor at 10 µM. 200,000 tested, under 10 active. AID 1027;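 active = luciferase activation factor, scaled between plate controls, of at least 2 with compound at 10 µM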
# Target sequence (P08659 whole entry, looked up): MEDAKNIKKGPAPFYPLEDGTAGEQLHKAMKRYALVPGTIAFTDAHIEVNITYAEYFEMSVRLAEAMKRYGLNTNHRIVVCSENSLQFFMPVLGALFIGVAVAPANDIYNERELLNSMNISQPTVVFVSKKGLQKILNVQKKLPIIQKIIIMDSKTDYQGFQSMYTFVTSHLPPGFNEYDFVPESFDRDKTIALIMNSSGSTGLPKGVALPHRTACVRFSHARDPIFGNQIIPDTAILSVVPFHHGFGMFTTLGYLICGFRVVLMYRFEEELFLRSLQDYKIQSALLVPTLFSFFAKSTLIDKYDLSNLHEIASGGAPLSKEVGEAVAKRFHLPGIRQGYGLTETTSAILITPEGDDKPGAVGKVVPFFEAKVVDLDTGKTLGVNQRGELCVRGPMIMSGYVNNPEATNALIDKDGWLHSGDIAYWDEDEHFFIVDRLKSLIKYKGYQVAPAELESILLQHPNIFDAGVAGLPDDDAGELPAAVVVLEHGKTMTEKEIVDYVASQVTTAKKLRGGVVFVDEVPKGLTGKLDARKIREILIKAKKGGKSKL
#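 Assay system – cell-free luciferase reagent · Medium – PBS-based ATP solution · Dosing – test compounds dosed from 2 mM stocks in 100% DMSO · Timing – 10 min, room temperature · Technique – light output (luminescence) · Measure – luminescence gain marking luciferase activators · Controls – No-ATP low control, compound-free enzyme-plus-ATP high control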
# FLuc inh counter – inhibits firefly luciferase, flagging false hits in luciferase inhibition screens. inhibition, % at 10 µM. P08659. ATPLite firefly luciferase biochemical luminescence, 10 min. actives 1.5% (n = 200,000);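 active = inhibition above about 50% when tested at 10 µM, limit read from the data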
# Numbers stand for hits; n = inactive; x = not tested or not shown; ! = not confirmed by another sample. Hits are enriched below; roughly 1.6% of the tested compounds scored in any of these assays.
SMILES,TRAIL sens C8,PPC-1+TRAIL kill,Platelet DG rel,FLuc act counter,FLuc inh counter
O=c1c2ccccc2oc2ccc(-c3ccc4cc[nH]c4c3)cc12,53,x,x,x,x
Nc1n[nH]c(-c2ccc(F)cc2)n1,n,n,n,n,n
CC(C)c1ccc2c(c1)CC[C@H]1[C@](C)(CN)CCC[C@]21C,68.2!,x,x,x,x
COn1c(SC2CCCCC2)nc2ccccc2c1=O,67,n,n,n,n
Cc1ccc(S(=O)(=O)N2C[C@]3(O)C[C@@H]4C(=O)N(c5ccccc5)C(=O)[C@@H]4C[C@]3(OC(=O)NC3CCCC3)C2)cc1,n,x,x,x,x
COc1ccccc1CCC(=O)Nc1ccc2c(c1)c(=O)n(C)n2Cc1cccc(C(F)(F)F)c1,n,x,x,x,x
CCCCn1c(SCC(=O)Nc2nnc(C)s2)nc2c1c(=O)n(C)c(=O)n2C,n,n,n,n,n
Cc1ccc(NC(=O)COc2ccccc2[N+](=O)[O-])nc1,60.4,n,n,n,79.6
CN1C[C@@H]2[C@@H]3C(=O)N(Cc4ccccc4)C(=O)[C@@H]3[C@](Cc3ccccc3)(C1=O)N2C(=O)c1ccc(C(C)(C)C)cc1,65,x,x,x,x
O=C(COc1ccccc1C(=O)c1cnn(-c2ccccc2)c1)Nc1ccccc1,60,n,n,n,74
COc1ccc(/C=C/c2c(-c3ccc(OC)cc3)oc3ccc(-c4ccc(OC)cc4)cc23)cc1,n,x,n,x,x
Cc1cc(NC(=O)c2ccccc2F)cc(C)c1OCC(=O)N1CCOCC1,n,x,n,x,x
OC[C@@H]1CN(Cc2cccs2)C[C@H](n2cnc3c(NCc4ccncc4)ncnc32)O1,n,x,x,x,x
CC(C)(C(=O)N1CCC1(C)C(=O)NS(=O)(=O)c1ccc(C#N)cc1)c1ccccc1 (stereo not drawn),n,x,x,x,x
COc1ccc(C2CC(c3cccs3)=NN2C(=O)CCl)cc1OC (stereo not drawn),96,x,n,x,x
Cc1nn(-c2ccccc2)c(C)c1/C=N/NC(=O)c1cc(-c2ccc(Br)s2)[nH]n1,n,n,n,n,n
Nc1nc(Cl)nc2c1ncn2[C@@H]1O[C@H](CO)[C@@H](O)[C@H]1O,n,n,88.8,n,n
COCc1nnc(NC(=O)c2ccc(OC)cc2OC)s1,n,n,n,n,56
CN(C)C(=O)N1CCN(c2nc(-c3ccccc3)cs2)CC1,58,x,n,x,x
Cc1cc(C(=O)COC(=O)c2ccncc2)c(C)n1Cc1ccco1,n,n,n,n,79
CCn1cc(/C=N/O)c(C)n1,n,n,n,n,n
COc1ccc(C2CC(c3cccs3)=NN2C(=O)CCC(=O)O)cc1 (stereo not drawn),n,x,n,x,x
Cc1cc(N2CCN(C)CC2)nc2ccc(NC(=S)N3CCCCC3)cc12,n,n,n,n,n
COc1cc(OC)c(C(=O)Nc2cc(S(=O)(=O)N3CCOCC3)ccc2N2CCOCC2)cc1OC,n,x,x,x,x
O=C(c1ccc(F)cc1)c1cc2ccc(O)cc2oc1=O,n,x,73.5,x,x
SMILES,TRAIL sens C8,PPC-1+TRAIL kill,Platelet DG rel,FLuc act counter,FLuc inh counter
O=c1cc(-c2ccccc2)nc2nc(-c3ccco3)[nH]n12,n,n,n,n,72
CCn1cc(C(=O)NCc2ccco2)c(=O)c2cc(S(=O)(=O)N3CCC(C)CC3)ccc21,n,n,n,n,n
CCc1c(C)nc(Nc2nc(C)c3ccc(OC)cc3n2)[nH]c1=O,n,n,n,n,n
CC(=O)Nc1ccc(NC(=O)CSc2nnc(NC(=O)c3ccccc3F)s2)cc1,66,x,x,x,x
CCCCCCCCN1C(=O)[C@H](CC(=O)N2CCSCC2)C[C@@]2(C(=O)OC)CC(C)(C)CC=C12,n,x,x,x,x
COc1ccc2o/c(=N\O)c(C(=O)Nc3ccccc3OC)cc2c1,n,n,n,n,n
COc1cc(C2CC(c3cccs3)=NN2C(=O)CCl)ccc1OC(F)F (stereo not drawn),95,x,n,x,x
Nc1nc2ccccc2n1C(=O)c1ccco1,n,n,n,n,n
Cc1cc(C)c(C)c(S(=O)(=O)N2CCN(c3ccccn3)CC2)c1C,n,x,n,x,x
Cc1ccc2nc(NC(=O)c3ccc(-c4nc5ccccc5s4)s3)sc2c1,67,n,x,n,n
Cc1ccc(/C=C/C(=O)N2CCCC(C)C2)cc1 (stereo not drawn),n,n,n,n,74.7
COc1ccc(-c2cc(C(=O)c3c(N)n(C)c(=O)n(C)c3=O)c3ccccc3n2)cc1OC,n,n,n,n,62
O=C(OCC(O)C1OC(c2ccccc2)OC(COC(=O)c2ccccc2)C1O)c1ccccc1 (stereo not drawn),n,x,x,x,x
c1ccc2sc(-c3ccncc3)nc2c1,n,n,n,x,x
CCOC(=O)c1cnc2ccccc2c1Nc1cccc(C(=O)O)c1,n,n,n,n,86
Cc1cc(C(=O)COC(=O)c2cc(Cl)ccc2N)c(C)n1Cc1ccco1,n,n,n,n,n
O=C(N/N=C/c1cccs1)c1c[nH]c2ccccc12,n,n,n,n,n
O=C(NCc1ccccc1)c1cc(C2CCCN(C(=O)c3ccccc3)C2)on1 (stereo not drawn),n,x,x,x,x
CCOc1ccc(NC(=O)c2cnccn2)cc1,n,n,n,n,72.0
O=C1Cc2c(-c3ccccc3)cc(-c3cccc(Cl)c3)nc2-c2ccccc2N1,64,x,x,x,x
C/C(=N\NC(N)=O)c1ccc(-n2ccnc2)cc1,n,n,n,n,n
Cc1noc(C)c1NC(=O)N1C[C@H](O)COC[C@H]2O[C@@H](CC(=O)NCC3CCCCC3)CC[C@@H]21,n,x,x,x,x
COCCNC(=O)C1(C)CCN(C(=O)c2sc(-c3ccccc3)nc2C)C1 (stereo not drawn),n,x,x,x,x
COc1cccc2sc(N(CCCN(C)C)C(=O)c3ccc(S(=O)(=O)N4CCc5ccccc5C4)cc3)nc12,82.9,x,n,x,x
Nc1nc(N)c2cc(Sc3ccc4ccccc4c3)ccc2n1,73,n,n,x,x
SMILES,TRAIL sens C8,PPC-1+TRAIL kill,Platelet DG rel,FLuc act counter,FLuc inh counter
O=C(Nc1cc(C(F)(F)F)cc(C(F)(F)F)c1)Nc1cnn(-c2ccc([N+](=O)[O-])cc2)c1C(F)(F)F,47.1,n,n,x,x
CC(C)c1ccc(NC(=O)CSc2ncccc2C(=O)Oc2cccc([N+](=O)[O-])c2)cc1,67,n,n,n,n
O=C1NN=C2CCCCCCC12 (stereo not drawn),n,x,x,x,x
O=C(Nc1nc2c(s1)C(=O)CCC2)c1ccccc1,n,n,n,n,65.8
COC(=O)c1ccc2nc(-c3ccc(F)cc3)c(CC3CCCCC3)n2c1,n,x,x,x,x
Cc1ccccc1NC(=O)CNC(=O)N1CC(=O)Nc2ccccc21,n,x,x,x,x
COc1cc(Nc2ccn3nc(-c4ccccc4Cl)cc3n2)cc(OC)c1OC,n,x,x,x,x
Cc1ccc(NCc2nc3ccccc3n2C)c(C)c1,83,x,n,x,x
Cc1ccc(/C=N/NC(=O)c2ccc3ccccc3c2)s1,n,x,n,x,x
Cc1cccn2c1nc(=S)n2C(=O)c1ccco1,n,n,n,n,85
Cn1c(O)c(N=NC(=O)c2cc(-c3cccs3)nc3ccccc23)c2ccccc21,n,n,n,n,n
Nc1cnnc(N/N=C\c2ccccc2)c1Cl,48.7,x,n,x,x
FC(F)(F)c1nnc(-c2ccccc2)nc1Sc1ccc(Cl)cc1,48.2,n,n,n,n
COc1ccc(/C=C/c2cc(-c3ccc(C)cc3)o[n+]2C)cc1,74,n,n,n,n
CCOC(=O)c1sc(NC(=O)c2ccc(OC(C)=O)cc2)nc1C,65.1,n,x,n,n
